# TMEM16A act – activators or potentiators of mouse TMEM16A chloride channel. actives 0.3% (n = 340,000). HEK293 TMEM16A/YFP-H148Q/I152L, iodide quench fluorescence; active compounds read low. Q8BHY3. B-score at 10 µM;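 active = fluorescence-ratio B-score plate-corrected deviation score at least 3 library SD below zero, with starting fluorescence score within 5 deviations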;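 also: channel opened by trigger with iodide after compound preincubation; score built on the fluorescence ratio of max minus min over baseline; more negative score means more quench and so TMEM16A activation or potentiation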
# TMEM16A inh – blocks the mouse calcium-activated chloride channel TMEM16A; Q8BHY3; HEK293 TMEM16A/YFP iodide influx fluorescence, ionomycin; AID 588511; normalized B-score (activity score, 25-100; higher = stronger inhibition) at 10 µM; actives 1.2% (n = 310,000);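 active = ratio plate-corrected score three or more library SD toward inhibition, starting fluorescence score within five deviations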;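 also: score derived from kinetic fluorescence span divided by baseline fluorescence per well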
# TAAR1 antag – human TAAR1 antagonism; Q96RJ0; CHO RD-HGA16 TAAR1, Fluo-8 calcium fluorescence, antagonist; inhibition, % at 3 µM; actives 1.5% (n = 360,000); AID 624466;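 active = inhibition above a per-plate cutoff, the mean inhibition of test compounds on that plate plus 3 SD, cut at about 49% in these data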;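 also: 0% = DMSO plus EC80 beta-PEA response and 100% = DMSO alone without agonist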
# Target sequence (Q96RJ0 whole entry, looked up): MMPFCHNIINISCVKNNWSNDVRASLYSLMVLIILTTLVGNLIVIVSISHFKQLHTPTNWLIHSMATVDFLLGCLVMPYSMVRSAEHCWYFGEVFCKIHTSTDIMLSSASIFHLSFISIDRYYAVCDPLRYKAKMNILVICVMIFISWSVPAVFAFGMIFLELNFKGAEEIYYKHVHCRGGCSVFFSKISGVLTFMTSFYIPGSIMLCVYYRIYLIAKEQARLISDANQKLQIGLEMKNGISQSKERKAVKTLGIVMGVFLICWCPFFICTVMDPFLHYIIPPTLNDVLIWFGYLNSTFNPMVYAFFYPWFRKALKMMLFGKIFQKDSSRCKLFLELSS
#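 System: RD-HGA16 CHO cells with stable hTAAR1 and Gα16 | Probe or stimulus: EC80 β-phenethylamine stimulus | Dosing: 3 µM, single point | Times: Dye loading 75 min at 37 °C, then 30 min room temperature | Measured by: Fluo-8 calcium-sensitive fluorescence | Read-out basis: % inhibition of agonist calcium response | Replicates: n of 1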
# TAAR1 ag – human TAAR1 agonism | CHO RD-HGA16 TAAR1, Fluo-8 calcium fluorescence; vehicle wells 0%, saturating PEA agonist 100% | actives 0.99% (n = 360,000) | activation, % at 3 µM | Q96RJ0;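 active = activation above the mean activation of all test compounds in the run plus 3 SD, cut at about 38% in these data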
#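 Test system: RD-HGA16 (CHO) cells co-expressing Gα16 and hTAAR1 | Doses: Single dose, 3 µM | Schedule: 17-24 h seeding, 75 min 37 °C dye, 30 min RT | Evaluation: % activation from peak over basal fluorescence ratio, DMSO-to-PEA scaled | Technique: Kinetic Fluo-8 calcium fluorescence | Benchmarks: Low control DMSO, high control PEA (EC100)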
# CRFBP-R2 agonist – agonists of human CRF-binding protein/CRF-R2 receptor complex; activation, % at 13.2 µM; HEK293 CRF-R2/CRF-BP, calcium dye fluorescence (FLIPR); percent of saturating CRF peptide response; actives 0.46% (n = 350,000);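 active = activation of at least 50%, plus an integration ratio under a set limit after plate pattern correction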;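 also: plate controls were neutral control wells without compound for no effect and CRF at EC100 for full effect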
# CRFBP-R2 block – antagonists of CRF-binding protein/CRF-R2 receptor complex; HEK293 CRF-R2/CRF-BP, CRF-induced calcium fluorescence; AID 588475; inhibition, % at 11.8 µM; actives 0.59% (n = 350,000);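 active = inhibition of the ligand-induced calcium signal above about 50% at the single tested concentration, limit read from the data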
# Numbers without * were called inactive; i = inactive; . = no result shown. Compounds with a hit are over-represented: about 3.9% of the library has one in this group of screens.
SMILES,TMEM16A act,TMEM16A inh,TAAR1 antag,TAAR1 ag,CRFBP-R2 agonist,CRFBP-R2 block
Cc1ccc(S(=O)(=O)C(C#N)c2nc3ccccc3nc2N2CCCC2)cc1 (configuration not stated),i,i,0.3,13.2,55.8*,-54.9
O=C(COc1ccc2c(-c3ccccc3)cc(=O)oc2c1)NCC(O)c1ccccc1 (configuration not stated),i,i,4.5,0.8,-1.0,-4.0
Cc1ccc(S(=O)(=O)N2CCN(C(=O)COC(=O)CCCOc3ccccc3)CC2)c(C)c1,i,.,3.4,5.2,0.8,0.5
Cc1cc[n+](-c2[nH]c(=O)sc2/C=N/N=C(\[O-])c2ccccc2)cc1C,-5.63*,.,1.2,10.1,27.2,-26.5
CCc1nc(NCc2ccccc2)c(C#N)c2c1CCCC2,i,i,12.3,0.9,-0.1,-13.7
O=c1ccc2cc3c([nH]c4ccc(Br)cc43)oc-2c1O,i,i,10.6,38.2*,.,.
COC(=O)c1ccc(C(=O)OC)c(NC(=O)CN2CCN(c3ccccc3OC)CC2)c1,i,i,51.9*,7.9,0.2,-6.8
O=c1c2cc(F)ccc2sn1-c1ccccc1,i,.,57.3*,60.1*,24.8,33.1
CC(=O)NC(Cc1cc(C)ccc1C)C(=O)N1CCN(C(=O)c2ccc([N+](=O)[O-])cc2)CC1 (configuration not stated),i,i,-2.0,2.5,-0.9,0.2
O=C(O)c1cc(S(=O)(=O)Nc2ccc3cn[nH]c3c2)ccc1Cl,i,.,-23.2,1.1,0.9,0.4
COc1cccc2c1C(=O)c1c(O)c3c(c(O)c1C2=O)C[C@@](O)(C(=O)CO)C[C@@H]3O[C@H]1C[C@H](N)[C@H](O)[C@H](C)O1,i,i,11.8,7.3,93.5*,-80.5
CCOc1ccccc1N1CCN(CC(=O)NCCc2ccc(S(N)(=O)=O)cc2)CC1,-5.45*,i,3.8,5.6,1.5,-3.5
O=c1c2ccccc2n(Cc2ccc(F)cc2)c(=O)n1C1CCCC1,i,i,0.5,9.4,7.8,80.9*
CN(CC(=O)Nc1ccccc1Sc1ccccc1)C1CCCCC1,i,i,-27.3,-0.7,4.2,-28.6
Fc1ccc(F)c(NC(=S)NCCc2ccccc2)c1,i,i,7.9,3.3,1.8,7.1
Cc1onc(-c2ccccc2Cl)c1C(=O)NCc1ccc(N2CCCC2=O)cc1,i,i,-8.3,1.2,11.1,57.2*
O=C(CN1CCCCC1)Nc1nc(-c2ccc(Cl)cc2)cs1,i,i,-11.6,2.3,1.6,10.6
CC(C)N1CCc2c(sc(NC(=S)NC(=O)c3ccccc3)c2C#N)C1,i,i,-2.5,7.9,55.0*,-31.2
CCOC(=O)C(NCc1ccccn1)(NC(=O)c1cccnc1)C(F)(F)F (configuration not stated),i,i,0.9,5.1,-3.3,61.0*
Cc1cc([N+](=O)[O-])ccc1NC(=O)C(C)N1CCN(c2ccccn2)CC1 (configuration not stated),i,i,-26.6,5.7,0.7,33.5
CC[n+]1ccc(/C=C/c2c[nH]c3ccccc23)cc1,i,i,-15.6,1.5,60.9*,-45.6
N=c1oc2c3c4c(cc2cc1C(=O)Nc1ccccc1)CCCN4CCC3,i,i,.,.,270.6*,-317.1
COc1cccc(-c2ncc3ccccc3c2COC(=O)N2CCCCC2)c1,i,.,37.3,11.9,-1.6,-12.0
Cc1ccccc1C(=O)Nc1nc(=S)ss1,i,100*,-1.0,8.1,-1.5,-6.3
CCc1ccc(NC(=O)[C@H](C)NC(=O)C2CCN(C(=O)[C@@H](N)C(C)C)CC2)cc1,i,i,-10.6,0.1,-1.0,4.5
COC(=O)c1sc(-c2ccc(C(C)(C)C)cc2)cc1NC(=O)CCC(=O)O,i,i,51.4*,10.6,-0.9,16.9
COC(=O)c1cc2c(ccn2-c2ccc(F)cc2)n1CC(C)C,i,100*,-16.8,43.6*,1.4,-108.8
O=C(CN1C(=O)NC(Cc2ccccc2)C1=O)Nc1ccccc1OC(F)F (configuration not stated),i,i,-1.7,3.3,5.1,2.3
CN(CC(=O)Nc1ccc(F)cc1)C(=O)c1cccc(S(=O)(=O)N2CCN(c3ccc(F)cc3)CC2)c1,i,i,33.0,5.9,-0.1,10.2
